Compounds with a hit are over-represented: about 12% of the library has one in this group of screens.
PKD1 inh = inhibitors of human PKD1 kinase; Q15139; PKD1 kinase fluorescence polarization assay; inhibition, % (no concentration beside the values); 200,000 compounds, 0.056% hits; AID 797
Lmaj promast = inhibitors of Leishmania major promastigote growth | Leishmania major promastigotes, resazurin fluorescence viability | inhibition, % at 10 µM | 200,000 compounds, 9% hits;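 further: promastigotes grown with compound for 44 hours at 28 °C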
Arbovirus inh = arbovirus infection inhibition | arbovirus infection cell-based antiviral screen | inhibition, % at 10 µM | 200,000 compounds, 0.37% hits | AID 1251; in the data active means inhibition above about 30%
Wee1 degr inh = human Wee1 degradation inhibition, primary screen | HeLa Luc-Wee1K328M stability, luciferase luminescence; 100% = proteasome inhibitor MG132 effect | AID 1321 | reporter increase, % at 5 µM | P30291 | 220,000 compounds, 1.2% hits;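 active means activation above the mean of all tested compounds plus 3 SD, set per screening run, cut at about 8.8% in these data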;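 further: cells exposed to compound for 20 h before luminescence read; 0% = DMSO alone and 100% = MG132 at 30 µM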
CHOP inh = CHOP inhibition in unfolded protein response; CHO-K1 CHOP-promoter luciferase, tunicamycin-induced, 15-18 h; inhibition, % at 10 µM; 220,000 compounds, 3.8% hits; AID 2732;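 active means compounds that reduced the stress-induced luciferase reporter signal by more than about 70% of percent inhibition, limit read from the data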;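 further: 0% = tunicamycin plus vehicle and 100% = wells without tunicamycin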
Rad51 HR inh = blocks human Rad51 in homologous recombination. Q06609. hRad51 DNA strand exchange, fluorescence dequenching. inhibition, % at 10 µM. 200,000 compounds, 0.085% hits. AID 1385;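 active means inhibition above 40% at the single screening dose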;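 further: 0% = DMSO control wells and 100% = blanks with heterologous ssDNA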
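Assay system: Human Rad51 nucleoprotein filaments preassembled on unlabelled ssDNA | Reagent: Donor/quencher-labelled 47-bp dsDNA substrate | Doses: One concentration, 10 µM final | Times: 37 °C 15-min filament assembly, 30-min compound preincubation, 15-min exchange | Technique: Fluorescein emission 520 nm, excitation 485 nm | Benchmarks: Plate control and blank wells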
An asterisk follows results filed as active; . = no result given. Unless noted, no stated cut-off is given here; in the data, active means inhibition above about 50%; inactive means the rest.

SMILES	PKD1 inh	Lmaj promast	Arbovirus inh	Wee1 degr inh	CHOP inh	Rad51 HR inh
COc1ccc(-c2[nH]ncc2/C=C(/C#N)C(=O)NC2CCCCC2)cc1	2	66*	-15	0	31	-10
COc1cc(NCc2ccccc2O)c2ncccc2c1	.	.	.	3	-11	14
NS(=O)(=O)c1cc(C(=O)N=Nc2c(O)[nH]c3ccccc23)ccc1Cl	.	.	.	-2	26	0
CC1=Nc2ccc(C)cc2/C1=C/c1c(N)n2c(S(=O)(=O)C(C)C)nsc2nc1=O	-3	-6	45*	-2	-15	-7
O=C(Cc1c(Cl)cccc1Cl)Nc1cccnc1	9	-3	22	3	-8	1
CCOC(=O)c1ccc(Oc2nc(NC)nc(Nc3ccccc3)n2)cc1	-1	97*	-2	0	53	-5
CCOC(=O)N/N=C/C=C/c1ccccc1	1	-5	0	1	-8	5
CCCc1nc(SCC(=O)c2ccccc2)c2c(=O)n(C)c(=O)n(C)c2n1	-4	19	-4	-3	74*	-3
O=C(COC(=O)CCc1ccc(S(=O)(=O)N2CCOCC2)cc1)NCc1ccccc1	-12	-3	-2	1	-19	-9
CCNC(=S)Nc1cc(Cl)ccc1Oc1ccccc1	-12	67*	-2	-1	15	3
O=C(CSCc1ccc(Cl)cc1)N/N=C/c1c(Cl)cccc1Cl	-9	25	-4	1	92*	.
O=C(COc1ncnc2ccccc12)c1ccc2c(c1)OCCO2	-13	-2	8	3	-10	-8
CCN(CC(=O)Nc1ccc2c(c1)OCCO2)C(=O)/C=C/c1ccc(F)cc1	-7	-1	-3	-1	0	-3
Cc1ccc2c(c1)C(=O)CCCCC(=O)N2	.	.	.	-3	15	-2
CCN(C(=O)c1cc2c(=O)[nH]c3ccc(C)cc3c2s1)c1ccccc1F	.	.	.	0	-36	14
COc1cccc(OC)c1C(=O)Nc1cc(C)nn1-c1nc2ccccc2[nH]1	-3	66*	-7	1	20	-22
Cc1ccc(C(=O)/C=C/C(=O)c2ccc(C)cc2)cc1	-2	101*	-31	-4	106*	-24
CN(C)c1cc[n+](CC(=O)c2ccc(OC(F)F)cc2)cc1	.	.	.	-3	-2	.
O=C(C1CCC1)N1CCC(O)(c2cccc(F)c2)CC1	-2	-10	9	1	8	4
CCOc1ccccc1-c1nc(C(N)=O)c2[nH]c(=O)n(-c3cccc(C)c3)c2n1	14	64*	30	-2	-2	.
Cc1ccc2c(c1)nnn2C1CCN(CC(=O)Nc2ccccc2N2CCOCC2)CC1	0	59*	-23	-2	42	-1
Fc1ccc(NC(=S)Nc2cccnc2)cc1Cl	-10	10	-4	-2	18	12
Cc1cc(-c2ccc(NC(=O)[C@@H]3CCCC[C@@H]3C(=O)O)c(C)c2)ccc1NC(=O)[C@@H]1CCCC[C@@H]1C(=O)O	3	-6	-5	1	2	15
COc1ccc(NC(=O)N(C2CCCCC2)C(C)c2cccnc2)c(OC)c1 (configuration not stated)	7	82*	-1	1	-4	-6
Clc1ccccc1-c1ncc2ccccn12	-7	-8	2	8.9*	6	9
SMILES	PKD1 inh	Lmaj promast	Arbovirus inh	Wee1 degr inh	CHOP inh	Rad51 HR inh
COC(=O)c1ccccc1NC(=O)c1cccc(NC(=O)C(C)C)c1	0	5	-1	0	37	7
Cc1cc(C)c2oc(C(=O)N(Cc3ccccc3)C3CCS(=O)(=O)C3)cc(=O)c2c1 (configuration not stated)	.	.	.	-4	-11	.
CCOc1ccc(N(CC(=O)NCc2ccccc2)S(=O)(=O)c2c(C)noc2C)cc1	-17	1	-1	1	37	8
C=CCn1c(O)c(N=NC(=S)Nc2ccc(OC)c(Cl)c2)c2ccccc21	-7	97*	-18	-1	-34	.
CCOc1ccc(C(=O)N[C@H](C(=O)Nc2cccc(S(=O)(=O)N3CCCCC3)c2)C(C)C)cc1	-5	97*	-6	3	85*	-265
CCCCC(=O)NC(c1ccccc1OC)c1ccc2cccnc2c1O (configuration not stated)	.	.	.	5	72*	-3
CCC1(C)Cc2nc3[nH]c(=S)n(-c4ccccc4)c(=O)c3cc2CO1 (configuration not stated)	-9	56*	8	-4	-5	-1
CCOC(=O)N1CCC(NC(=O)c2ccc3c(c2)sc2nc(-c4ccc(OC)cc4)cn23)CC1	-5	0	-7	-4	-4	.
Cc1cc(C)cc(NC(=S)NC2CC3CCC(C2)N3Cc2ccco2)c1 (configuration not stated)	5	90*	1	6	12	.
Cc1cc([N+](=O)[O-])nn1Cc1ccc(C(=O)N/N=C/c2ccc(O)cc2O)cc1	-6	95*	-31	3	46	.
NNC(=O)CS(=O)(=O)c1ccc(Cl)cc1	.	.	.	5	13	14
COc1cc(NC(=O)CN2C(=O)NC(C)(c3ccc4ccccc4c3)C2=O)c(C)cc1[N+](=O)[O-] (configuration not stated)	-2	30	2	-2	2	-26
NC(=O)c1ccc2c(=O)n3c(-c4cc(Cl)c(N)c(Cl)c4)csc3nc2c1	.	.	.	.	88*	5
COCCSc1nc2sc3c(c2c(=O)n1-c1ccccc1)CCN(C)C3	-2	100*	11	-2	11	-7
COc1ccc([N+](=O)[O-])cc1NC(=O)c1ccc(CN(c2ccccc2)S(C)(=O)=O)cc1	-3	3	-1	1	-9	7
Cc1ccc(NC(=O)CSc2ccccn2)cc1S(=O)(=O)N1CCOCC1	-7	1	0	-3	14	-74
Clc1cccc(Cl)c1C1=NOC(c2nnc(-c3ccccc3)o2)C1 (configuration not stated)	.	.	.	.	-5	-10
O=Cc1ccc(OCC(=O)Nc2ccccc2C(F)(F)F)cc1	-2	0	4	-1	5	-5
O=C(COC(=O)CN1C(=O)c2ccccc2C1=O)Nc1ncc(Cl)cc1Cl	-2	7	4	-3	20	.
Cc1cc(N2C(=O)C(O)=C(C(=O)c3cccs3)C2c2cccc(O)c2)no1 (configuration not stated)	1	-4	7	-1	4	2
CCC(C)NC(=O)CSc1nc2ccccc2c(=O)n1Cc1ccc(OC)cc1 (configuration not stated)	-6	55*	9	-1	32	-9
COCCCNC(=O)CN1C(=O)/C(=C\c2ccc(C)cc2)Sc2ccccc21	-11	43	-1	2	22	5
CC(C)(C)NC(=O)c1ccc(NC(=O)CSc2ccccc2)cc1	-3	1	4	1	23	3
CCOc1ccc(NC(=O)COC(=O)C23CC4CC(CC(C4)C2)C3)c([N+](=O)[O-])c1	-7	-2	5	-3	15	33
